This note sets out measurements from ChEMBL document CHEMBL4610004, “Lipidated α/Sulfono-α-AA heterogeneous peptides as antimicrobial agents for MRSA” (Bioorg Med Chem, 2020).

Converted amounts (≈) assume the structure as drawn. The source made the active and inactive calls. The calls are words filed in the database; no cut-off is given here.

The test system of series [1] is Staphylococcus aureus. In words: Antibacterial activity against methicillin-resistant Staphylococcus aureus ATCC 33591 assessed as reduction in bacterial growth incubated for 18 hrs by broth microdilution method. The following applies: ATCC 33591, 18 h. A general note: Dilution methods test growth across graded concentrations, often in twofold steps.
A short description of series [2]: Hemolytic activity in human RBC assessed as hemoglobin release incubated for 1 hr. It counts as ADME, cell-based, Erythrocyte. The following applies: red blood cells (erythrocytes). An outline of the steps: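 Human red blood cells washed in PBS, pelleted at 1000g for 10 min, resuspended at 5% v/v. Compound serially diluted two-fold (50 µL) and mixed with 50 µL of the RBC suspension. Incubated 1 h at 37 °C, centrifuged 10 min at 3500 rpm, supernatant diluted with PBS, hemoglobin read at 540 nm. PBS defines 0% and 0.1% Triton X-100 defines 100% hemolysis. HC50 reported.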

Series [3] has as its system Staphylococcus aureus. Nature of the series: Induction of cell membrane disruption in methicillin-resistant Staphylococcus aureus ATCC 33591 assessed as increase in depolarization measured for 30 mins by DiSC3 dye based fluorescence assay. Format: organism-based. An outline of the steps: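 Mid-log cells are washed in 5 mM HEPES then 5 mM glucose. They are resuspended (10⁸ CFU/mL) in HEPES/glucose/KCl 1:1:1 with 2 µM DiSC3. Fluorescence (ex 622, em 670 nm) is monitored 30 min at room temperature until minimal. Peptide is then added and the fluorescence rise followed as depolarization. Three trials, each in duplicate.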

Series [4] is described as follows: Selectivity index, ratio of HC50 for human RBC to MIC for methicillin-resistant Staphylococcus aureus ATCC 33591. Format: toxicity. As to conditions: red blood cells (erythrocytes). The gist of the method: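 Selectivity = HC50 / MIC. For HC50, PBS-washed human RBCs (spun 1000g, 10 min) are diluted to 5% v/v and mixed 1:1 with twofold peptide dilutions. After 1 h at 37 °C, plates are spun and the diluted supernatant is read at 540 nm. PBS sets 0% and 0.1% Triton X-100 sets 100% hemolysis. MIC is by OD600 broth microdilution, 18 h, 37 °C.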

The subject of series [5] is Staphylococcus aureus. In words: Bactericidal activity against methicillin-resistant Staphylococcus aureus ATCC 33591 assessed as reduction in bacterial colonies formation at 12.5 ug/ml incubated for 120 min followed by dilution of the suspension and further incubation for 20 hrs on agar plate by time kill assay. Format: functional, organism-based. The gist of the method: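 Bacteria are exposed to a range of peptide concentrations and sampled at 0, 10, 20, 30, 60 and 120 min. At each time point 100 µL of suspension is taken, diluted, and plated on agar for 20 h at 37 °C. Colonies are counted and expressed as log CFU/mL versus time. Done in triplicate.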

In series [6] the test system is Staphylococcus aureus. Nature of the series: Induction of cell membrane disruption in methicillin-resistant Staphylococcus aureus ATCC 33591 assessed as increase in PI-positive cells at 5 ug/ml incubated for 2 hrs by DAPI and PI dye based fluorescence microscopy. Format: organism-based. An outline of the steps:
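Mid-log MRSA is incubated at 37 °C with peptide (5 µg/mL); the methods give 4 h and the legend gives 2 h. Cells are pelleted (3000g, 15 min) and PBS-washed. They are stained with DAPI (10 µg/mL, 0 °C, 15 min, dark), washed, then stained with PI (5 µg/mL). Untreated cells serve as controls. Imaged by optical microscopy at 100×.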

The MIC is the least concentration at which growth counts as inhibited. In general, HC50 refers to the concentration giving 50% haemolysis.

Take `CCCCCCCCCCCCCCCC(=O)N[C@@H](CCCCN)C(=O)NCCN([C@@H](C)C(=O)NCCN([C@@H](C)C(N)=O)S(=O)(=O)c1ccc(Cl)cc1)S(=O)(=O)c1ccc(Cl)cc1`: in the series on Staphylococcus aureus [1], the minimum inhibitory concentration (MIC) amounted to 10 µg/mL (≈ 10.4 µM). Still for that read-out and setting: the value for `CCCCCCCCCCCCCCCC(=O)N[C@@H](CCCCN)C(=O)NCCN([C@@H](C)C(=O)NCCN([C@@H](C)C(=O)NCCN([C@@H](C)C(N)=O)S(=O)(=O)c1ccc(Cl)cc1)S(=O)(=O)c1ccc(Cl)cc1)S(=O)(=O)c1ccc(Cl)cc1` was more than 25 µg/mL; that for `CCCCCCCCCC(=O)N[C@@H](CCCCN)C(=O)NCCN([C@@H](C)C(N)=O)S(=O)(=O)c1ccc(Cl)cc1` was more than 25 µg/mL. Still for that read-out and setting: the value for `CCCCCCCCCCCCCCCC(=O)N[C@@H](CCCCN)C(=O)NCCN([C@@H](C)C(N)=O)S(=O)(=O)c1ccc(Br)cc1` was 2 µg/mL (≈ 2.79 µM). Regarding `CCCCCCCCCCCCCC(=O)N[C@@H](CCCCN)C(=O)NCCN([C@@H](C)C(N)=O)S(=O)(=O)c1ccc(Cl)cc1`, in the series with Staphylococcus aureus [1], the MIC came to 5 µg/mL (≈ 7.76 µM). On the same count and under the same terms, the same measure for `CCCCCCCCCCCCCCCC(=O)N[C@@H](CCCCN)C(=O)NCCN([C@@H](C)C(=O)NCCN([C@@H](C)C(=O)NCCN([C@@H](C)C(N)=O)S(=O)(=O)c1ccc(Br)cc1)S(=O)(=O)c1ccc(Br)cc1)S(=O)(=O)c1ccc(Br)cc1`: more than 25 µg/mL.

Take `CCCCCCCCCCCCCCCC(=O)N[C@@H](CCCCN)C(=O)NCCN([C@@H](C)C(=O)NCCN([C@@H](C)C(N)=O)S(=O)(=O)c1ccccc1)S(=O)(=O)c1ccccc1`: the MIC with Staphylococcus aureus [1] turned out to be 2 µg/mL (≈ 2.24 µM). Regarding `CCCCCCCCCCCCCCCC(=O)N[C@@H](CCCCN)C(=O)NCCN([C@@H](C)C(N)=O)S(=O)(=O)c1ccccc1`, the MIC in the series on Staphylococcus aureus [1] turned out to be 5 µg/mL (≈ 7.84 µM). For the compound `CCCCCCCCCCCCCCCC(=O)N[C@@H](CCCCN)C(=O)NCCN([C@@H](C)C(N)=O)S(=O)(=O)c1ccc(Cl)cc1`, the HC50 at 1 h in series [2] was 62.5 µg/mL. The outcome in the series with Staphylococcus aureus [3], with Staphylococcus aureus [5] and in the series with Staphylococcus aureus [6] was Active. Moreover, the MIC with Staphylococcus aureus [1] is 1 µg/mL (≈ 1.49 µM). In addition, in series [4], the selectivity ratio amounted to 62.5. Consider `CCCCCCCC(=O)N[C@@H](CCCCN)C(=O)NCCN([C@@H](C)C(N)=O)S(=O)(=O)c1ccc(Cl)cc1`, for which, in the series on Staphylococcus aureus [1], the MIC was more than 25 µg/mL. The same measure, in the same setting: the value for `CCCCCCCCCCCCCCCC(=O)N[C@@H](CCCCN)C(=O)NCCN([C@@H](C)C(=O)NCCN([C@@H](C)C(=O)NCCN([C@@H](C)C(N)=O)S(=O)(=O)c1ccccc1)S(=O)(=O)c1ccccc1)S(=O)(=O)c1ccccc1` was 10 µg/mL (≈ 8.72 µM). Still for that read-out and setting: the value for `CCCCCCCCCCCC(=O)N[C@@H](CCCCN)C(=O)NCCN([C@@H](C)C(N)=O)S(=O)(=O)c1ccc(Cl)cc1` was 5 µg/mL (≈ 8.11 µM); that for `CCCCCCCCCCCCCCCC(=O)N[C@@H](CCCCN)C(=O)NCCN([C@@H](C)C(=O)NCCN([C@@H](C)C(N)=O)S(=O)(=O)c1ccc(Br)cc1)S(=O)(=O)c1ccc(Br)cc1` was 5 µg/mL (≈ 4.76 µM).
